MT1-MMP act inh – blocks activation of human MT1-MMP. hit rate 0.061% among 360,000. AID 651647. GFP/RFP ratio change, % at 20 µM. HT1080 RFP-PRO-GFP cells, GFP/RFP ratio fluorescence, overnight; percent of plate control window, DMSO zero. P50281;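 active = GFP/RFP ratio change of at least 30% with cell ATP level not reduced by more than half and red fluorescence within 50% of control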
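system = RFP-PRO-GFP reporter HT1080 cells | dosing = 20 µM single dose, 1% DMSO | timing = overnight cell settling, then overnight compound exposure, 37 °C, 5% CO2 | read-out basis = GFP/RFP fluorescence ratio | controls = DMSO and RFP-L50D-GFP cell wells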
DDE Tn6 FP inh – inhibitors of Tn6 peptide binding to human fibrin DD(E) | inhibition, % at 8.3 µM | AID 720509 | Fibrin DD(E) TRITC-Tn6 fluorescence polarization displacement | hit rate 0.21% among 370,000;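 active = inhibition above a per-campaign cutoff: mean of compounds within control limits plus 3 SD, cut at about 15% in these data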
H9c2 TAG inh – reduces triacylglycerol accumulation in H9c2 cells | hit rate 0.66% among 230,000 | AID 651582 | inhibition, % at 12.5 µM | Nile Red lipid (TAG) fluorescence; cells loaded with 200 µM oleic acid;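 active = pattern-corrected inhibition of lipid staining of at least 50% with the nuclear-stain viability signal not falling by more than 50%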
Tn7 DDE FP – disrupts Tn7 cyclic peptide binding to fibrin D-Dimer-E complex; P02675; FP displacement of FITC-Tn7 peptide from fibrin DD(E); 0% = median of compound wells per plate; inhibition, % at 8.3 µM; hit rate 0.13% among 370,000; AID 720508;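 active = inhibition above the mean of compounds falling within the control limits plus 3 SD of them, cut at about 14% in these data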
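Assay system: human fibrin DD(E). Input: DD(E) 2 µM final. Medium: Tris buffer with calcium and detergent, pH 7.8. Compound dosing: single point at 8.3 µM. Timing: 10 min plus 3 h, room temperature. Technique: fluorescence polarization of the labelled Tn7 tracer. Read-out: percent inhibition. Replicates: singlicate testing.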
DAGLB inhibitor – blocks human DAGLB lipase activity. Q8NCG7. HEK293T DAGLB membrane lysate, EnzChek fluorogenic substrate. inhibition, % at 5.17 µM. hit rate 0.059% among 340,000; in the data active = inhibition above about 34%
Target sequence (Q8NCG7 whole entry, looked up): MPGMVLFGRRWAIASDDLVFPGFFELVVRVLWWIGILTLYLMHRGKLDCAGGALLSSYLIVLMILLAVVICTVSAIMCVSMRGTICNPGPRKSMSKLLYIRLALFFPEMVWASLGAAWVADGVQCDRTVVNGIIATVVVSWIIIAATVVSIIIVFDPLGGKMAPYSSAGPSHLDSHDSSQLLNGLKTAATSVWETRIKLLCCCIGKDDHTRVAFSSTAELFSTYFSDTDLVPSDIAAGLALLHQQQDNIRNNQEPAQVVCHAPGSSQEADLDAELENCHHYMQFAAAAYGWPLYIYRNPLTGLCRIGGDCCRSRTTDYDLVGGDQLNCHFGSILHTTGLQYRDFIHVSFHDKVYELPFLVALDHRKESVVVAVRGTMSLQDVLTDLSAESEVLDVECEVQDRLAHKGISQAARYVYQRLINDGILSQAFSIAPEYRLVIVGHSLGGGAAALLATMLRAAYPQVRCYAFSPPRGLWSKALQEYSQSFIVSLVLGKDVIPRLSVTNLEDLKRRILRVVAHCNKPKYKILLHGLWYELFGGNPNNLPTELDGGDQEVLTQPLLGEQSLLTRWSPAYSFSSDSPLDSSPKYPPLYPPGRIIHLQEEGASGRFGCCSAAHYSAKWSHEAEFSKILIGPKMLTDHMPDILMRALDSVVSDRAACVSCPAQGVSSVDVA
Cardio protect – modulators protecting cardiomyocytes from myocardial damage; H9c2 cardiomyocytes, H2O2 injury protection, ATPLite, 2 h; protection from H2O2 cell death, % at 20 µM; hit rate 0.63% among 360,000;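 active = compounds giving at least 50% protection of heart cells from peroxide-induced death in the single-dose screen, raw or plate-pattern-corrected value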
Numbers stand for hits; - = inactive; . = no result shown. In the library only some 1.4% were active in any assay of this set; here they are far more common.

SMILES	MT1-MMP act inh	DDE Tn6 FP inh	H9c2 TAG inh	Tn7 DDE FP	DAGLB inhibitor	Cardio protect
Cc1ccnc(NC(c2ccsc2)c2ccc3ccc(C)nc3c2O)c1 (centres undefined)	-	-	-	-	-	54
COc1cccc(/C=N/Nc2ncnc3c2ncn3Cc2ccccc2)c1O	-	-	-	-	-	60
CCN(CC(=O)NC1CCCC1)S(=O)(=O)c1ccc(C)cc1	-	-	.	-	-	-
COC(=O)C1CN(Cc2ccccc2)CCS(=O)(=O)N1Cc1ccc(F)cc1 (centres undefined)	.	-	.	-	.	.
CC(C)CCN(C(=O)CNC(=O)c1ccco1)C(C(=O)NC1CCCCC1)c1ccco1 (centres undefined)	-	-	-	-	-	51.8
CCOc1ccc(/C=N/Nc2cc(N3CCOCC3)nc(C)n2)c(O)c1	-	-	.	-	-	78
COc1cc(/C=N/Nc2nc(C)nc3c2cnn3-c2ccccc2)ccc1O	-	-	57.2	-	-	-
CCn1ncc2c1C(=O)NC1c3ccccc3C(=O)N21 (centres undefined)	-	-	-	-	-	59
CCOc1ccc2[nH]c(C(=O)N/N=C/c3ccccc3OC)cc2c1	-	-	.	-	-	-
CCN(C[C@H]1N[C@@](C)(C(=O)OC)[C@H]2C(=O)N(Cc3ccccc3)C(=O)[C@@H]12)C(=O)c1ccc(C(C)(C)C)cc1	-	-	-	-	-	57
CCN1CCC(O)(/C=C/c2ccc(C(C)C)cc2)C(C(=O)/C=C/c2ccc(C(C)C)cc2)C1 (centres undefined)	-	-	66	-	-	-
COc1cccc(-c2cnc3c(NC=O)cc(-c4cccc(C(=O)N(C)C)c4)cn23)c1	-	-	-	-	.	58.0
COc1ccccc1C(=O)N(Cc1ccccn1)CC1CCCO1 (centres undefined)	.	-	.	-	.	.
Clc1ccc(C2=Nn3c(nnc3-c3n[nH]c4c3CCC4)SC2)cc1	-	-	54.7	-	-	-
OC[C@H]1CC[C@@H]2O[C@H](CCc3ccc(-c4ccc(F)cc4)cc3)[C@H](n3cc(C4CC4)nn3)C[C@@H]2O1	.	-	.	-	.	.
COCOc1ccc(C=O)c(O)c1	-	-	.	-	-	-
OC(c1ccccc1)(c1ccccc1)C1CCN(CCCOc2ccc(-c3cccnc3)cc2)CC1	.	-	.	-	.	.
Cn1c(=O)c(=O)n(C)c2cc(S(=O)(=O)N3CCN(Cc4ccc5c(c4)OCO5)CC3)ccc21	.	-	.	-	.	.
CCN(c1ccc(NC(=O)COC(=O)c2ccc([N+](=O)[O-])o2)cc1)C(C)C	-	-	-	-	-	61
C=CCN1C(=O)[C@@H](CC(=O)NCCc2ccccc2OC)[C@]2(C(=O)OCC)CCCCC/C=C/12	.	-	.	-	.	.
COc1ccc(Oc2ccccc2/C=N/O)cc1	-	-	-	-	-	-
C=C(C)C1CC=C(C)/C(=N/NC(=O)c2ccc(NC(=O)CC)cc2)C1 (centres undefined)	-	-	.	-	-	-
CC(C)C[C@@H](CN1CCCC1CN1C(=S)NC[C@@H]1Cc1ccc(O)cc1)N1C[C@H](Cc2ccccc2)N(CC2CCCCCC2)C1=S (some centres undefined)	-	-	-	-	-	-
COC(=O)C1CN(Cc2ccc(Cl)cc2)CCS(=O)(=O)N1Cc1cn(Cc2ccc(OC)cc2)nn1 (centres undefined)	.	-	.	-	.	.
O=C(CCC(=O)Nc1ccc(F)cc1)N/N=C/c1ccc(O)cc1O	-	-	-	-	-	74.1
SMILES	MT1-MMP act inh	DDE Tn6 FP inh	H9c2 TAG inh	Tn7 DDE FP	DAGLB inhibitor	Cardio protect
CC(C)CN1C[C@@H]2CSCCS(=O)(=O)N2C1=O	.	-	.	-	.	.
O=C(N/N=C/c1cc(Br)ccc1OC(=O)c1ccc(Br)cc1)c1ccncc1	-	-	.	-	-	-
CCn1c(SCc2ccccc2Cl)nnc1-c1ccccc1OC	.	-	.	-	.	.
C=CCn1c(COc2ccccc2)nnc1SCC(=O)N/N=C/c1cc(Cl)ccc1O	-	-	-	-	-	86
COC(=O)c1cc(Br)c(=O)n(CCN2CCCCC2)c1	-	-	-	-	-	-
COc1cccc(/C=N/NC(=O)CN2CC(c3ccccc3)CC2=O)c1O (centres undefined)	-	-	-	-	-	56
CCN(CC)CCNC(=O)c1c(C)n(-c2ccccc2)c2cc(Br)c(OC)cc12	-	-	69	-	-	-
COc1ccc(-c2nnc3ccc(SCC(=O)Nc4nc5ccccc5s4)nn23)cc1OC	-	-	.	-	-	50.5
COC(=O)c1ccc(Cn2c(C)c(C(=O)NCc3ccc(Cl)c(Cl)c3)sc2=O)o1	-	-	-	-	.	-
Cc1cc(C(=O)N/N=C/c2cc(Br)ccc2OC(=O)c2ccccc2)n[nH]1	-	-	-	-	-	56
C=CCn1c(CNc2ccc(C)cc2)nnc1SCC(=O)N/N=C/c1ccc(O)cc1O	-	-	-	-	-	68
Cc1cccc(CN2CCN(C3CN(Cc4cn(Cc5ccc(C(F)(F)F)cc5)nn4)S(=O)(=O)C3)CC2)c1 (centres undefined)	.	-	.	-	.	.
Cc1cccc(N2C(=O)CN(Cc3sccc3C)C2=S)c1	-	-	.	-	-	-
O=c1c2cccc3c2c(nn1CN1CCOCC1)-c1ccccc1-3	-	.	-	.	-	75.4
CCOC(=O)c1cc(-c2ccccc2)sc1NC(=O)C(C)C	-	-	.	-	-	-
O=C(N/N=C/c1cn(-c2ccccc2)nc1-c1cccnc1)c1ccccc1	-	-	-	-	-	60.6
CC(Oc1ccc(Br)cc1)C(=O)Nc1nc(-c2ccccn2)cs1 (centres undefined)	-	-	-	-	-	49.2
Cc1cc(C)c2c(=N)c3ccccc3n(CCCCCCCCn3c4ccccc4c(=N)c4c(C)cc(C)nc43)c2n1	-	-	53.1	-	-	-
COc1ccccc1C(=O)NC(=O)COC(=O)c1ccc([N+](=O)[O-])cc1	-	-	-	-	-	-
CCOC(=O)c1c(C)[nH]c(C)c1C(=O)COc1ncnc2cc([N+](=O)[O-])ccc12	-	-	-	-	-	65
CC1CC(C)CN(S(=O)(=O)c2ccc(C(=O)Nc3nnc(-c4cccs4)o3)cc2)C1 (centres undefined)	-	-	-	-	-	50.3
N#CC(c1nc2ccccc2nc1N1CCCC1)S(=O)(=O)c1cccs1 (centres undefined)	-	-	-	-	-	58.9
Cc1ccc(NCCN(C)C)c2c(=O)c3cc(O)ccc3sc12	-	-	63	-	-	-
Cc1nc2ccccc2c2oc(C(=O)Nc3ccc(C(C)C)cc3)cc12	-	-	-	-	-	-
CCOC(=O)C1CCN(c2cc3c(cc2NC(=O)c2ccccc2Cl)n(C)c(=O)n3C)CC1	-	-	.	-	-	56
